Assay outcomes (PubChem BioAssay)
Rpn11 inh = Rpn11 (PSMD14) deubiquitinase inhibitors, primary screen, biochemical, fluorescence polarization, uHTS; 26S proteasome non-ATPase regulatory subunit 14 (Homo sapiens), O00487; human 26S proteasome, Ub4-pepOG fluorescence polarization; 20S core pre-blocked with epoxomicin; inhibition, % at 20 µM; 360,000 compounds, 0.59% hits;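 active means inhibition at 20 µM, scaled to each plate's controls, above about 33%, limit read from the data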
Target sequence (O00487 whole entry, looked up): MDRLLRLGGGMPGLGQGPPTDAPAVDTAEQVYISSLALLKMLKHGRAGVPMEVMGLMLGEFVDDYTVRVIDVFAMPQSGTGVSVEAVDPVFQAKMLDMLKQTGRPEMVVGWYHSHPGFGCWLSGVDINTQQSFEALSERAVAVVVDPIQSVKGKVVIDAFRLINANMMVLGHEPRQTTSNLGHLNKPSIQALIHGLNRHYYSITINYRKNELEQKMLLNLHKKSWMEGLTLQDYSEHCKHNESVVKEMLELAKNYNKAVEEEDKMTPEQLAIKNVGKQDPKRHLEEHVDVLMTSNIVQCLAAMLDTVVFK
Rin1 Abl inh = inhibitors of Rin1-Abl protein binding, primary screen, biochemical, TR-FRET; Tyrosine-protein kinase ABL1 (Homo sapiens) + Ras and Rab interactor 1 (Homo sapiens), …; inhibition, % at 7.35 µM; 360,000 compounds, 0.4% hits; in the data active means inhibition above about 5%, passing the limit was not always enough
ABHD5 PLIN5 PPI = ABHD5-PLIN5 interaction inhibitors, primary screen, cell lysate, split luciferase complementation, luminescence | Perilipin-5 (Homo sapiens) + 1-acylglycerol-3-phosphate O-acyltransferase ABHD5 (Homo … | AID 602281, 2012 | 360,000 compounds, 0.78% hits | inhibition, % at 4 µM | Split G. princeps luciferase complementation, 4 h;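 active means inhibition above the mean inhibition across every tested compound plus 3 SD, cut at about 22% in these data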
XiGFP reactiv = activators of inactive X chromosome reactivation, primary screen, imaging, XiGFP fibroblasts, GFP high-content imaging, set 2; XiGFP mouse fibroblasts, % GFP-positive cells imaging, 3 d; cells co-treated with 5-aza-dC sensitizer; scaled so ellipticine positive control = 100%; activation, % at 7.58 µM; 360,000 compounds, 0.055% hits; AID 743238, 2013;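 active means mean normalized replicate activation at least 10% and every replicate at or above 10%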
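System: XiGFP fibroblasts, SV40-immortalized. Medium: DMEM plus 5-aza-dC sensitizer. Doses: single point. Timing: 3 d treatment, 15 min room-temperature fixation. Control set: ellipticine 6 µM.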
NadD inh = inhibitors of S. aureus NadD, primary screen, biochemical, colorimetric, uHTS. Nicotinate-nucleotide adenylyltransferase NadD (Staphylococcus aureus N315). purified NadD enzyme, colorimetric absorbance read-out. inhibition, % at 20 µM. 360,000 compounds, 0.78% hits. AID 602399, 2012; in the data active means inhibition above about 26%
Rin1-Abl confirm = Rin1-Abl binding inhibitor retest, confirmation, biochemical, TR-FRET | inhibition, % at 7.35 µM | shares compounds with Rin1 Abl inh | 1,300 compounds, 49% hits | purified proteins
GFP quench = GFP fluorescence inhibitors and quenchers, artefact control for Rin1-Abl interaction inhibitor project, biochemical | shares compounds with Rin1 Abl inh | inhibitors/quenchers counterscreen | inhibition, % at 6.75 µM | 1,300 compounds, 8.5% hits | AID 602125, 2011;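 further: ABL1-eGFP fusion protein alone without its partner RIN1-SBP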
GFP quench dose = GFP fluorescence inhibitors and quenchers, dose response, artefact control for Rin1-Abl interaction inhibitor project, biochemical | AID 602182, 2012 | IC50, µM | shares compounds with Rin1 Abl inh | 230 tested, under 10 active | GFP fluorescence interference/quenching counterscreen; call rule not given here;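 further: ABL1-eGFP fusion protein alone without its RIN1 binding partner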
Each line names hits and unclear results; the compound was inactive in the other large screens (follow-up assays come after a bar, where shown). Compounds with a hit are over-represented: about 1.9% of the library has one in this group of screens. Unless noted, no stated cut-off is given here; in the data, active means inhibition above about 6.5%; inactive means the rest.

COc1cc(OC)c(-c2c3cc(O)c(=O)cc-3oc3cc(O)c(O)cc23)cc1OC	Rin1 Abl inh 62 (not shown: Rpn11 inh) | Rin1-Abl confirm 73 | GFP quench inactive | GFP quench dose inactive
Cc1ccc(C(=O)Nc2ccc(O)cc2C(=O)O)cc1C	Rin1 Abl inh 26.7 (no result: XiGFP reactiv) | Rin1-Abl confirm 15.8 | GFP quench inactive
O=C1CCCC2=C1C(c1ccc(Br)cc1)c1c([nH]c(=S)[nH]c1=O)N2 (stereo not drawn)	none (no result: XiGFP reactiv)
COC(=O)CCCCC1SCC2NC(=O)NC21 (stereo not drawn)	Rin1 Abl inh 12 | Rin1-Abl confirm 16 | GFP quench inactive
CO[C@H]1CN(C)C(=O)c2cc(NC(C)=O)ccc2OC[C@H](C)N(C(=O)c2cnccn2)C[C@@H]1C	none (no result: Rpn11 inh, Rin1 Abl inh, ABHD5 PLIN5 PPI, NadD inh)
CC(=O)N1c2ccc(S(=O)(=O)N3CCC(C(=O)NCc4ccc(Cl)cc4)CC3)cc2CC1C (stereo not drawn)	none
O=C([C@H]1[C@H](CO)[C@H]2Cn3c(ccc(-c4ccccc4)c3=O)[C@@H]1N2)N1CCCCC1	none (no result: Rpn11 inh, Rin1 Abl inh, ABHD5 PLIN5 PPI, NadD inh)
O=C(NC1CCCCC1)N[C@H]1CC[C@@H](CCNS(=O)(=O)c2ccccc2)O[C@H]1CO	none (no result: Rpn11 inh, Rin1 Abl inh, ABHD5 PLIN5 PPI, NadD inh)
COc1ccc(NC(=O)N(C)C[C@@H]2Oc3ncc(-c4cccnc4)cc3C(=O)N([C@H](C)CO)C[C@@H]2C)cc1	none (no result: Rpn11 inh, Rin1 Abl inh, ABHD5 PLIN5 PPI, NadD inh)
CSc1nsc2nc(=O)c(/C=C3\C(C)=Nc4ccc(C)cc43)c(N)n12	none
c1ccc2[nH]c(SCc3cn4ccccc4n3)nc2c1	Rin1 Abl inh 5.6 | Rin1-Abl confirm inactive | GFP quench inactive
CCCCC(=O)Nc1ccc(C(=O)N2CCCC(C(=O)OCC)C2)cc1 (stereo not drawn)	Rin1 Abl inh 7.3 (no result: XiGFP reactiv) | Rin1-Abl confirm inactive | GFP quench inactive
O=C(O)Cc1ccc(N=Nc2c(O)c(C(=O)O)cc3ccccc23)cc1	none
CCCOc1ccc(/C=C/C(=O)N2CCN(C(=O)c3ccco3)CC2)cc1OC	Rin1 Abl inh 15 | Rin1-Abl confirm 17 | GFP quench inactive | GFP quench dose inactive
COc1cccc(OC)c1C(=O)Nc1sc2c(c1C(N)=O)CCN(Cc1ccccc1)C2	none
Cc1ccc(C)c(NC(=O)CCc2c(C)nn(-c3ccc(N4CCCCC4)nn3)c2C)c1	Rin1 Abl inh 12 | Rin1-Abl confirm inactive | GFP quench inactive
O=C(Nc1ccn(C2CCC(CO)O2)c(=O)n1)c1ccccc1 (stereo not drawn)	Rin1 Abl inh 65 | Rin1-Abl confirm 56 | GFP quench inactive
COc1ccccc1N(C(=O)c1snc(C(N)=O)c1N)C(C(=O)NCc1ccccc1)c1ccc(O)cc1 (stereo not drawn)	Rin1 Abl inh 22 | Rin1-Abl confirm 23 | GFP quench inactive | GFP quench dose inactive
COc1ccc2c3c(n(C)c2c1)[C@@H](CO)N(C(=O)CN(C)C)CC31CN(Cc2nccs2)C1	none (no result: Rpn11 inh, Rin1 Abl inh, ABHD5 PLIN5 PPI, NadD inh)
Cc1cccc(-n2c(-c3ccccc3)c[nH]c2=S)c1C	none
C[C@@H]1O[C@@H](O[C@@H]2[C@@H](O)[C@H](OCCc3ccc(O)c(O)c3)O[C@H](CO)[C@H]2OC(=O)/C=C/c2ccc(O)c(O)c2)[C@H](O)[C@H](O)[C@H]1O	Rin1 Abl inh 31 | Rin1-Abl confirm 34 | GFP quench inactive
CNC[C@@H]1Oc2c(cccc2N(C)C)C(=O)N(C)C[C@@H]1C	none (no result: Rpn11 inh, Rin1 Abl inh, ABHD5 PLIN5 PPI, NadD inh)
